# Assay results as given in ChEMBL document CHEMBL1150687, “Three new cytotoxic sesterterpenes from a marine sponge Spongia sp” (J Nat Prod, 2003).
# Activity calls are given as the source filed them. The rule behind the calls is not given here.
# Assays:
# HeLa = assay: Cytotoxicity against human HeLa cells; assay type: functional, cell-based
# A549 = assay: Cytotoxicity against human A549 cells; assay type: functional, cell-based
# CCRF S-180 [1] = assay: Antitumor activity against mouse S180 cells xenografted ICR/kwl mouse assessed as increase in mouse life span at 5 mg/kg, ip relative to control; assay type: functional
# In short: (§1)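 Female ICR/kwl mice (7 weeks, 19-21 g), six per group, inoculated ip with 0.1 mL sarcoma-180 suspension (1×10^7 cells/mL in saline). Compound dissolved in a little dimethylacetamide, suspended in 10% Tween 80-saline (1 mg/mL), given ip on days 1, 5 and 9 after inoculation. Survival followed; ILS (%) = (A/B − 1)×100 from weighed median survival days, treated versus untreated controls.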
# KB = assay: Cytotoxicity against human KB cells; assay type: functional, cell-based
# L1210 = assay: Cytotoxicity against mouse L1210 cells; assay type: functional, cell-based
# CCRF S-180 [2] = assay: Antitumor activity against mouse S180 cells xenografted ICR/kwl mouse assessed as increase in mouse life span at 10 mg/kg, ip relative to control; assay type: functional; in short: as §1
SMILES,IC50 (HeLa),IC50 (A549),Activity (CCRF S-180 [1]),IC50 (KB),IC50 (L1210),Activity (CCRF S-180 [1]; route intraperitoneal),Activity (CCRF S-180 [2]; route intraperitoneal),Activity (CCRF S-180 [2])
CC1(C)CCC[C@]2(C)[C@H]3C[C@@H](O)[C@]4(C)[C@@H]5C(=CC[C@H]4[C@]3(C)CC[C@@H]12)C(=O)O[C@H]5O,15 µg/mL,14.8 µg/mL,inactive,14.3 µg/mL,2.3 µg/mL,–,–,–
CO[C@@H]1C[C@H]2[C@]3(C)CC[C@H]4C(C)(C)CCC[C@]4(C)[C@H]3C[C@@H](OC(C)=O)[C@]2(C)C2=C1C(=O)O[C@H]2O,5.3 µg/mL,5.3 µg/mL,–,15.6 µg/mL,2.2 µg/mL,–,–,–
CC(=O)O[C@@H]1C[C@@H]2[C@@]3(C)CCCC(C)(C)[C@@H]3CC[C@@]2(C)[C@@H]2CC=C3C(=O)O[C@@H](O)[C@@H]3[C@@]12C,26 µg/mL,23.7 µg/mL,–,18.5 µg/mL,13.2 µg/mL,–,–,–
CC1(C)CCC[C@]2(C)[C@H]3C[C@@H](O)[C@]4(C)[C@H]5COC(=O)C5=CC[C@H]4[C@]3(C)CC[C@@H]12,16.5 µg/mL,16.5 µg/mL,–,17.1 µg/mL,1.6 µg/mL,50.3%,–,–
CC(=O)O[C@@H]1C[C@@H]2[C@@]3(C)CCCC(C)(C)[C@@H]3CC[C@@]2(C)[C@@H]2CC=C3CO[C@@H](O)[C@@H]3[C@@]12C,22.5 µg/mL,29.4 µg/mL,–,16.2 µg/mL,2.1 µg/mL,–,28%,–
O=c1[nH]cc(F)c(=O)[nH]1 [FLUOROURACIL],–,–,–,–,–,32.9%,–,Active
CO[C@@]12[C@H](COC(N)=O)C3=C(C(=O)C(C)=C(N)C3=O)N1C[C@@H]1N[C@@H]12 [MITOMYCIN],0.015 µg/mL,0.02 µg/mL,–,0.015 µg/mL,0.02 µg/mL,–,–,–
CC1(C)CCC[C@]2(C)[C@H]3C[C@@H](O)[C@]4(C)c5cocc5CC[C@H]4[C@]3(C)CC[C@@H]12,19.5 µg/mL,> 50 µg/mL,–,> 50 µg/mL,> 50 µg/mL,–,–,–
